Screens from PubChem BioAssay.
A selection: hits, their analogues and other compounds. The true share with any hit is near 1.9%.
Rce1 inh – yeast Ras-converting enzyme inhibition; yeast membranes, quenched prenylated peptide cleavage fluorescence; calls only; hit rate 0.27% among 290,000;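 active = fall in fluorescence gain of 50% or more versus controls, with final raw signal at or below 3038400; inconclusive = same 50% fall but final raw signal above 3038400; inactive = fall in fluorescence gain under 50%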;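 also: plate controls were neutral control wells for no effect and wells lacking membranes for full effect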
Target sequence (Q03530 whole entry, looked up): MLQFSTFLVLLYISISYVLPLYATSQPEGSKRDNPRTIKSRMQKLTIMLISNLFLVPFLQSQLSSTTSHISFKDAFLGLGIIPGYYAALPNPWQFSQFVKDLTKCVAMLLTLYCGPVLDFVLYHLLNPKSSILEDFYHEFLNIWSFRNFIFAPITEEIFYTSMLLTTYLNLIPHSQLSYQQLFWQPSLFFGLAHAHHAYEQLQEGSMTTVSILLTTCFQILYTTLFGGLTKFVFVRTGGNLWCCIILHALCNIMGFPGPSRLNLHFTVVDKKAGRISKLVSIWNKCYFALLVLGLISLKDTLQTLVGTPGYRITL
proKLK7 act – proKLK7 (human) activation, primary screen. hit rate 0.9% among 370,000. purified proKLK7, EDANS-DABCYL substrate fluorescence; 100% is mature enzyme control, 0% vehicle. activation, % at 7 µM. P49862;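 active = activation above the mean of all tested compounds plus 3 SD, computed per campaign excluding outliers beyond control limits, cut at about 13% in these data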
Target sequence (P49862 whole entry, looked up): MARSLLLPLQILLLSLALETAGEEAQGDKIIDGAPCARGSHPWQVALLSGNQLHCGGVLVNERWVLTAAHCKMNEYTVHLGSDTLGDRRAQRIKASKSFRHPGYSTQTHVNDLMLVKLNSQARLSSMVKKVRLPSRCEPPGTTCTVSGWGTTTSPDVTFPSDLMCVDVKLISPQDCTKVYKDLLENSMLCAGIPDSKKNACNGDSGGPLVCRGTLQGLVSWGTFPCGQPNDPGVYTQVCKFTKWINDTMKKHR
beta cell repl – MIN6 beta-cell proliferation induction; proliferation, % at 10 µM; hit rate 0.29% among 330,000; MIN6 cells proliferation, ATPlite luminescence, 48 h; cells starved in 0.2% serum; 100% = growth in 10% serum;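 active = compounds whose signal lies at least 3.5 SD above the mean of all wells on their plate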;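 also: 0% = DMSO-treated cells in low-serum medium and 100% = 10% serum control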
CR mimetic SO – caloric restriction mimetics inhibiting age-related superoxide in yeast; S. cerevisiae aged cells, superoxide DHE fluorescence; active compounds read low; superoxide response (% of plate mean), % at 10 µM; hit rate 0.18% among 330,000;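 active = superoxide response under a set limit, about three screen SD below normal, cut at about 65% in these data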;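 also: yeast aged for seven days with compound at 30 °C before DHE staining; 100% = average MFI of all compound-treated wells on the plate with controls excluded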
T cell HTS – modulates CD8 T cell binding to vesicles. 2C CD8+ T cell-vesicle binding, flow cytometry; active compounds read low. hit rate 0.068% among 330,000. response (vesicle binding), % at 7 µM. AID 2052;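 active = response, share of CD8 T cells binding vesicles, and their 90th percentile fluorescence all below set limits, cut at about 80% in these data, passing the limit was not always enough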;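 also: values below 100% mean blocked vesicle binding to the CD8+ T cells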
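material = purified 2C TCR transgenic mouse naive CD8+ T cells | controls = Unloaded micro-vesicles (low), QL9 vesicles with 0.7% DMSO (high) | detection = cytometric PE anti-B7-1 and Alexa647 anti-CD8 signals after 1% paraformaldehyde fixation | incubation = binding step 1.5 h, 37 °C, antibody labelling 20 min, ice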
V-ATPase pHluor – alters yeast V-ATPase proton transport; S. cerevisiae, pHLuorin cytosolic pH fluorescence; response, % at 10 µM; hit rate 0.37% among 350,000; in the data active = response mostly above about 7.3%, no sharp cut-off; inactive = mostly below about 5.4%; also: actives read high
proKLK7 act conf – confirmation of human kallikrein-7 zymogen activators. shares compounds with proKLK7 act. purified proKLK7, EDANS-DABCYL substrate fluorescence; scaled: vehicle 0, mature enzyme 100. activation, % at 7 µM. hit rate 68% among 3,200;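 active = activation, as change over the incubation, above the mean of all tested compounds plus 3 SD, cut at about 13% in these data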
EDANS-DABCYL int – fluorescence interference counter-screen for KLK7 activators; shares compounds with proKLK7 act; EDANS-DABCYL substrate fluorescence interference, no enzyme, 4 h; solvent 0%, active enzyme control 100%; activation, % at 7 µM; hit rate 80% among 3,200; AID 686952;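 active = activation above the all-compound mean plus 3 SD, ignoring values outside control-based bounds, cut at about 4.8% in these data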;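 also: value is the 4 h activation minus the activation read at time zero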
* hit, by the source's call; i = inactive; u = inconclusive; x = not tested or not shown.

SMILES	Rce1 inh	proKLK7 act	beta cell repl	CR mimetic SO	T cell HTS	V-ATPase pHluor	proKLK7 act conf	EDANS-DABCYL int
COc1ccc(CCNC(=O)Nc2ccc3c(c2)c(=O)n(C)n3CC=C(C)C)cc1OC	x	26*	x	x	x	x	3	5.4*
Cc1[nH]n(-c2ccccc2)c(=O)c1C=Nc1cnc2ccccc2c1	i	46*	0	107	103	-1	21*	22*
c1cc(-c2ccc(CN3CCOCC3)cc2)n2ccnc2c1	x	24*	x	x	x	x	21*	22*
CCCC(=O)Nc1cccc(-c2cn3cccnc3n2)c1	i	30*	-2	103	244	0	42*	45*
Cc1cc(/C=C(\C#N)C(=O)Nc2ccccc2F)c(C)[nH]1	i	32*	3	88	239	-1	6	6.9*
CCOC(=O)[C@]12CCCCC/C=C\1N(CCc1ccc(Cl)cc1)C(=O)[C@H]2CC(=O)NCC1CCCCC1	x	0	x	x	x	x	x	x
CCOc1cc(CCNC(=O)c2cc3ccsc3n2C)ccc1OC	x	0	x	x	x	x	x	x
N/C(=N\OC(=O)c1ccccc1F)c1cccc([N+](=O)[O-])c1	i	0	0	97	213	1	x	x
COc1cc2c(cc1OC)C(C1C(=O)CCCC1=O)N(C(=O)CCl)CC2 (stereo unspecified)	i	191*	0	93	152	-2	6	9.2*
Cc1c(C)c2c(OCC(=O)N[C@@H](Cc3ccccc3)C(=O)O)cc3c(c2oc1=O)CCC(C)(C)O3	i	56*	-3	97	309	-1	59*	58*
COC(=O)[C@H]1C[C@@]2(N3CCCC3)c3ccccc3N[C@H]2N1S(=O)(=O)c1ccc([N+](=O)[O-])cc1	x	0	x	x	x	x	x	x
Cc1ccc(C2Nc3ccccc3C(=O)N2Cc2ccco2)cc1 (stereo unspecified)	i	13*	-2	88	387	0	-22	-19
Cn1ccc2c(-c3cncc4ccccc34)cc3c(c21)C1CCC3O1 (stereo unspecified)	x	1	x	x	x	x	x	x
CCOC(=O)c1cnn2c(C(F)(F)F)cc(-c3ccco3)nc12	i	31*	-1	110	192	2	26*	43*
COCCNC(=O)C1(C)Cc2c(-c3cccc(NC(C)=O)c3)ccnc2O1 (stereo unspecified)	x	0	x	x	x	x	x	x
COc1ccccc1-c1nnc(N(C)C(=O)C2CCCO2)s1 (stereo unspecified)	i	18*	-3	94	322	-3	26*	26*
S=C(Nc1ccccc1Cl)Nc1ccc(Cl)cc1Cl	i	0	-5	101	242	4	x	x
Cc1noc(C)c1NC(=O)N(C)C[C@H]1Oc2ccc(NC(=O)C3CC3)cc2C(=O)N([C@H](C)CO)C[C@@H]1C	x	1	-1	83	130	3	x	x
COc1ccc(/C=N/NC2=NS(=O)(=O)c3ccccc32)cc1	i	0	-1	102	105	3	x	x
CSc1ccccc1-c1cnc2cccnn12	x	7	x	x	x	x	x	x
N#Cc1c(N)n(CCCN2CCOCC2)c2nc3ccccc3nc12	x	47*	0	89	328	-1	68*	79*
O=c1cc(-c2ccccc2)c2cc(Cl)c(O)c(CN3CCOCC3)c2o1	i	13	-4	98	321	-1	x	x
COc1cc2ccccc2cc1C(=O)O	i	0	-1	104	200	6	x	x
Cc1ccc(CNC(=O)CSc2nc3n[nH]c(C)c3c(=N)n2-c2cccc(C)c2)cc1	i	13*	-4	88	372	8	28*	27*
CCOc1ccccc1Oc1c(C)oc2cc(OC(=O)c3ccco3)ccc2c1=O	i	28*	-2	90	347	0	272*	238*
SMILES	Rce1 inh	proKLK7 act	beta cell repl	CR mimetic SO	T cell HTS	V-ATPase pHluor	proKLK7 act conf	EDANS-DABCYL int
CCCCCn1c(N)c(C#N)c2nc3ccccc3nc21	i	22*	-3	92	375	4	-60	-56
COC(=O)[C@]12C[C@H](CC(=O)NCc3ccccc3)C(=O)N(Cc3cccc4ccccc34)C1=C[C@H](C(C)C)O[C@@H]2C1CC1	x	0	x	x	x	x	x	x
OC1c2c(F)cccc2N=C2CCCCN21 (stereo unspecified)	x	14*	x	x	x	x	11	8.3*
COc1ccc(CC(=O)NC2CCCc3ccccc32)cc1 (stereo unspecified)	i	0	-5	111	222	1	x	x
Cc1nc2nc(CCNS(=O)(=O)c3ccc(Cl)cc3)cn2nc1C	i	24*	-2	120	490	13*	75*	75*
Cc1ccc2nc(-c3ccc(SCC(=O)O)nc3)[nH]c2c1	i	16*	-4	88	224	0	23*	27*
Nc1ccc2nn(-c3ccccc3)nc2c1	x	30*	-5	x	x	-1	66*	68*
CC(=O)Nc1ccc(S(=O)(=O)C(C#N)c2nc3ccccc3nc2NCCO)cc1 (stereo unspecified)	x	64*	-4	87	320	0	66*	73*
COc1cccc(CNC(=S)Nc2ccc3c(c2)c(=O)n(C)n3C)c1	x	25*	x	x	x	x	11	13*
CC(C)c1ccc(C(=O)N(c2ccccn2)C(C)c2ccco2)cc1 (stereo unspecified)	i	0	-2	100	659	-4	x	x
CCOCC(=O)Nc1ccc(-c2cn3cccnc3n2)cc1	i	39*	-1	102	91	4	67*	79*
FC(F)(F)c1cc(-c2cccs2)nc2ncnn12	i	19*	0	96	549	-2	67*	66*
CN(C)S(=O)(=O)c1ccc(C(=O)Nc2nc(-c3cccs3)cs2)cc1	i	47*	-1	97	i	0	27*	129*
Cc1ccc(-c2cc(C(=O)NCCCn3ccnc3)c3ccccc3n2)s1	i	35*	-2	102	223	0	75*	76*
